Experimental findings from ChEMBL document CHEMBL1240500, “Peptidyl alpha-ketoamides with nucleobases, methylpiperazine, and dimethylaminoalkyl substituents as calpain inhibitors” (J Med Chem, 2010) are described below.

System in the first data set: not listed separately
Briefly: Drug level in C57BL/6 mouse heart at 24 mg/kg, sc after 1 hr by HPLC analysis. In kind it is ADME, organism-based. Set-up: dose 24 mg/kg, route subcutaneous. To be noted: read-out: Drug uptake. Summed up:
(§1)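 7-week-old female C57BL/6 mice got 24 mg/kg subcutaneously (N = 2) or intravenously (N = 3). They were perfused with buffered saline at 37 °C and killed at 1 h. Tissues were homogenized 5% w/v in water with internal standard. LC-MS/MS used ESI+ MRM and a Zorbax Extend C18 column. Concentration came from the analyte/internal-standard area ratio against calibration standards made in undosed control tissue (0.10–1.00 µM). Errors came from repeat injections.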
Turning to `CCC(NC(=O)[C@H](CC(C)C)NC(=O)OCc1ccccc1)C(=O)C(=O)NCCCN1CCOCC1` (some centres not stated), the concentration at 1 h turned out to be 541 ng/g.

System in a further data set: not listed separately
The data set can be described thus: Drug level in C57BL/6 mouse heart at 24 mg/kg, iv after 1 hr by HPLC analysis. In kind it is ADME, organism-based. Details: dose 24 mg/kg, route intravenous. As to conditions: read-out: Drug uptake. The gist of the method:
as §1
For `CCC(NC(=O)[C@H](CC(C)C)NC(=O)OCc1ccccc1)C(=O)C(=O)NCCCN1CCOCC1` (some centres not stated), the concentration at 1 h was 561 ng/g.

System in a further data set: not listed separately
Briefly: Drug level in C57BL/6 mouse serum at 24 mg/kg, sc after 1 hr by HPLC analysis. As to conditions: read-out: Drug uptake. Set-up: dose 24 mg/kg, route subcutaneous. In kind it is ADME, organism-based. Summed up: as §1
As for `CCC(NC(=O)[C@H](CC(C)C)NC(=O)OCc1ccccc1)C(=O)C(=O)NCCCN1CCOCC1` (some centres not stated), the concentration at 1 h is 895 ng/g.

The next data set addresses Cathepsin B (Homo sapiens, UniProt P07858). The data set can be described thus: Inhibition of human liver cathepsin B.
Conditions: not given
The gist of the method: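 Human liver cathepsin B was DTT-activated (final 0.4 µM) in 0.1 M NaHPO4 pH 6.0 with 1.25 mM EDTA, 0.01% Brij and <5% DMSO. Cbz-Arg-Arg-AMC was used at 0.5, 0.2 and 0.1 µM, with ≥5 inhibitor concentrations. AMC fluorescence was read at ex 360/em 465 nm. Ki was taken from Dixon plots of 1/v versus [I].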
In the case of `CC(C)C[C@H](NC(=O)OCc1ccccc1)C(=O)NC(Cc1ccccc1)C(=O)C(=O)NCCN(C)C` (some centres not stated), affinity was put at a Ki of 475000 nM.

On to `CC(C)C[C@H](NC(=O)OCc1ccccc1)C(=O)NC(Cc1ccccc1)C(=O)C(=O)NCCCN1CCN(C)CC1` (some centres not stated), for which the Ki (usually the equilibrium dissociation constant of an inhibitor or competing ligand from its target) was determined as 111000 nM.

As for `CCC(NC(=O)[C@H](CC(C)C)NC(=O)OCc1ccccc1)C(=O)C(=O)NCCCn1ccc(N)nc1=O` (some centres not stated), the Ki was determined as 750 nM.

As to `CCC(NC(=O)[C@H](CC(C)C)NC(=O)OCc1ccccc1)C(=O)C(=O)NCCCn1cnc2c(N)ncnc21` (some centres not stated), the Ki worked out at 800 nM.

`CCC(NC(=O)[C@H](CC(C)C)NC(=O)OCc1ccccc1)C(=O)C(=O)NCCCN1CCOCC1` (some centres not stated): the Ki stood at 6900 nM.

System in another data set: not listed separately
The data set can be described thus: Drug level in C57BL/6 mouse brain at 24 mg/kg, sc after 8 hrs by HPLC analysis. Format: ADME, organism-based. Set-up: dose 24 mg/kg, route subcutaneous. To be noted: read-out: Drug uptake. The gist of the method:
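7-week-old female C57BL/6 mice (N = 3 per time point) got 24 mg/kg subcutaneously, were perfused with buffered saline at 37 °C, and were killed at 1, 2, 4 or 8 h. Brain was homogenized 5% w/v in water with internal standard spiked in. LC-MS/MS used ESI+ MRM and a Symmetry Shield C18 column. Quantitation was by peak-area ratio against plasma calibration standards.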
Take `CCC(NC(=O)[C@H](CC(C)C)NC(=O)OCc1ccccc1)C(=O)C(=O)NCCCn1cnc2c(N)ncnc21` (some centres not stated): the concentration at 8 h was 1170 ng/g.

System in the next data set: not listed separately
The data set can be described thus: Drug level in C57BL/6 mouse peripheral nerve at 24 mg/kg, iv after 1 hr by HPLC analysis. In kind it is ADME, organism-based. Details: dose 24 mg/kg, route intravenous. As to conditions: read-out: Drug uptake. Summed up:
as §1
With `CCC(NC(=O)[C@H](CC(C)C)NC(=O)OCc1ccccc1)C(=O)C(=O)NCCCN1CCOCC1` (some centres not stated), the concentration at 1 h came to 333 ng/g.

System in another data set: not listed separately
The data set can be described thus: Drug level in C57BL/6 mouse spleen at 24 mg/kg, sc after 1 hr by HPLC analysis. Format: ADME, organism-based. Set-up: dose 24 mg/kg, route subcutaneous. As to conditions: read-out: Drug uptake. The gist of the method:
as §1
For the compound `CCC(NC(=O)[C@H](CC(C)C)NC(=O)OCc1ccccc1)C(=O)C(=O)NCCCN1CCOCC1` (some centres not stated), the concentration at 1 h turned out to be 1380 ng/g.

System in another data set: not listed separately
Briefly: Drug level in C57BL/6 mouse liver at 24 mg/kg, sc after 1 hr by HPLC analysis. Details: dose 24 mg/kg, route subcutaneous. To be noted: read-out: Drug uptake. In kind it is ADME, organism-based. Summed up: as §1
For `CCC(NC(=O)[C@H](CC(C)C)NC(=O)OCc1ccccc1)C(=O)C(=O)NCCCN1CCOCC1` (some centres not stated), the concentration at 1 h turned out to be 1550 ng/g.

System in another data set: not listed separately
The data set can be described thus: Drug level in C57BL/6 mouse spleen at 24 mg/kg, iv after 1 hr by HPLC analysis. To be noted: read-out: Drug uptake. Format: ADME, organism-based. Set-up: dose 24 mg/kg, route intravenous. Summed up:
as §1
Take `CCC(NC(=O)[C@H](CC(C)C)NC(=O)OCc1ccccc1)C(=O)C(=O)NCCCN1CCOCC1` (some centres not stated): the concentration at 1 h worked out at 1320 ng/g.

System in the next data set: not listed separately
Briefly: Drug level in C57BL/6 mouse kidney at 24 mg/kg, iv after 1 hr by HPLC analysis. Format: ADME, organism-based. As to conditions: read-out: Drug uptake. Set-up: dose 24 mg/kg, route intravenous. Summed up: as §1
Turning to `CCC(NC(=O)[C@H](CC(C)C)NC(=O)OCc1ccccc1)C(=O)C(=O)NCCCN1CCOCC1` (some centres not stated), the concentration at 1 h stood at 1820 ng/g.

The next data set addresses T1, Calpain-1 catalytic subunit (Sus scrofa, UniProt P35750).
T1 sequence (P35750 whole entry): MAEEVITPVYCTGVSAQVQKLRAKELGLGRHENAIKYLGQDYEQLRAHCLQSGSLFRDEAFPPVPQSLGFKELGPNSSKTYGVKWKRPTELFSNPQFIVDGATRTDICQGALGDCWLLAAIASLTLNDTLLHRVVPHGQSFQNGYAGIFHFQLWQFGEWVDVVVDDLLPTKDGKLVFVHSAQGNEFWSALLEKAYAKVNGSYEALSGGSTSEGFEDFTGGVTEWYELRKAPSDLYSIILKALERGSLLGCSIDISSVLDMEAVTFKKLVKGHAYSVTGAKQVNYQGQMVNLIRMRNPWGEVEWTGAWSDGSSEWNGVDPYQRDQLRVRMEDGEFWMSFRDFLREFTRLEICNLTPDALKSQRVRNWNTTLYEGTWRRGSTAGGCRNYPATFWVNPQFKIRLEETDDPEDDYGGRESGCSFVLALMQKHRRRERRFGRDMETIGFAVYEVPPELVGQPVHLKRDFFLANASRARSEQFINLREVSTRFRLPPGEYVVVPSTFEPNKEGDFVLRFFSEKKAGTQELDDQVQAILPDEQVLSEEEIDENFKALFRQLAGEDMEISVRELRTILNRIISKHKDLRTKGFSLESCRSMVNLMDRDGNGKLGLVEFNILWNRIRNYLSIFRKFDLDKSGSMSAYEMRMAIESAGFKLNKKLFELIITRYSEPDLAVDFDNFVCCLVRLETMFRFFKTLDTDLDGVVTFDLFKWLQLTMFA
Briefly: Inhibition of porcine erythrocyte calpain 1.
Conditions: not given
Take `CC(C)C[C@H](NC(=O)OCc1ccccc1)C(=O)NC(Cc1ccccc1)C(=O)C(=O)NCCN(C)C` (some centres not stated): the Ki was found to be 711 nM.

`CC(C)C[C@H](NC(=O)OCc1ccccc1)C(=O)NC(Cc1ccccc1)C(=O)C(=O)NCCCN1CCN(C)CC1` (some centres not stated) returned an inhibition constant (Ki) of 1370 nM.

Compound `CCC(NC(=O)[C@H](CC(C)C)NC(=O)OCc1ccccc1)C(=O)C(=O)NCCCn1ccc(N)nc1=O` (some centres not stated) registered an inhibition constant (Ki) of 165 nM.

In the case of `CCC(NC(=O)[C@H](CC(C)C)NC(=O)OCc1ccccc1)C(=O)C(=O)NCCCn1cnc2c(N)ncnc21` (some centres not stated), the Ki is 53 nM.

Turning to `CCC(NC(=O)[C@H](CC(C)C)NC(=O)OCc1ccccc1)C(=O)C(=O)NCCCN1CCOCC1` (some centres not stated), the affinity, expressed as Ki, was 150 nM.

In the next data set the target is T2, Calpain-2 catalytic subunit (Sus scrofa, UniProt P43367).
T2 sequence (P43367 whole entry): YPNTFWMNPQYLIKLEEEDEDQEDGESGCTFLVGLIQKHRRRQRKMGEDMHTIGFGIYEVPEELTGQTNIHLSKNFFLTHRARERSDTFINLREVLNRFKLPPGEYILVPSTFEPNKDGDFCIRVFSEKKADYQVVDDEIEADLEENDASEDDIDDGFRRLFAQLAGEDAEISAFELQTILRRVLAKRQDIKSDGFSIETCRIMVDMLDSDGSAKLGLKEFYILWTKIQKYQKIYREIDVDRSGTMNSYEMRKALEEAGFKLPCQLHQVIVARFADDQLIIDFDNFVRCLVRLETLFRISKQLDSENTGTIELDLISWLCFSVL
The data set can be described thus: Inhibition of porcine kidney calpain 2.
Conditions: not given
`CC(C)C[C@H](NC(=O)OCc1ccccc1)C(=O)NC(Cc1ccccc1)C(=O)C(=O)NCCN(C)C` (some centres not stated) registered a Ki of 3520 nM.

With `CC(C)C[C@H](NC(=O)OCc1ccccc1)C(=O)NC(Cc1ccccc1)C(=O)C(=O)NCCCN1CCN(C)CC1` (some centres not stated), the affinity corresponds to a Ki of 6360 nM.

For the compound `CCC(NC(=O)[C@H](CC(C)C)NC(=O)OCc1ccccc1)C(=O)C(=O)NCCCn1ccc(N)nc1=O` (some centres not stated), the affinity corresponds to a Ki of 1140 nM.

In turn, `CCC(NC(=O)[C@H](CC(C)C)NC(=O)OCc1ccccc1)C(=O)C(=O)NCCCn1cnc2c(N)ncnc21` (some centres not stated) yielded an inhibition constant (Ki) of 70 nM.

`CCC(NC(=O)[C@H](CC(C)C)NC(=O)OCc1ccccc1)C(=O)C(=O)NCCCN1CCOCC1` (some centres not stated) had an inhibition constant Ki of 41 nM.

In a further data set the target is T3, Calpain-1 catalytic subunit (Sus scrofa) (UniProt P35750).
T3 sequence (whole entry): T1 sequence (P35750 whole entry)
Briefly: Ratio of compound Ki to AK295 Ki for porcine erythrocyte calpain 1.
Conditions: not given
For the compound `CCC(NC(=O)[C@H](CC(C)C)NC(=O)OCc1ccccc1)C(=O)C(=O)NCCCn1cnc2c(N)ncnc21` (some centres not stated), the Ratio came to 3.

System in another data set: not listed separately
Briefly: Drug level in C57BL/6 mouse kidney at 24 mg/kg, sc after 1 hr by HPLC analysis. In kind it is ADME, organism-based. Details: dose 24 mg/kg, route subcutaneous. To be noted: read-out: Drug uptake. Summed up: as §1
Consider `CCC(NC(=O)[C@H](CC(C)C)NC(=O)OCc1ccccc1)C(=O)C(=O)NCCCN1CCOCC1` (some centres not stated), for which the concentration at 1 h was 936 ng/g.

System in another data set: not listed separately
The data set can be described thus: Drug level in C57BL/6 mouse liver at 24 mg/kg, iv after 1 hr by HPLC analysis. Format: ADME, organism-based. Details: dose 24 mg/kg, route intravenous. To be noted: read-out: Drug uptake. Summed up: as §1
Turning to `CCC(NC(=O)[C@H](CC(C)C)NC(=O)OCc1ccccc1)C(=O)C(=O)NCCCN1CCOCC1` (some centres not stated), the concentration at 1 h was determined as 943 ng/g.
